INS-1E GSIS act: GLuc luminescence reporter in INS-1E cells, primary screen for activators of glucose-dependent secretion of insulin; INS-1E GLuc reporter insulin secretion, 2-3 h; activation, % at 16.6 µM; 0.61% of 370,000 active; AID 743287;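 active means lowest replicate activation of at least 40%, so every replicate reaches that level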;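 further: 0% = median of neutral control wells and 100% = median of IBMX positive control wells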
F508del corr: correctors of CFTR F508del function in bronchial epithelial cells; 0.36% of 350,000 active; activity (quench increase), % at 7.58 µM; CFBE cells, YFP halide quenching; stimulated with forskolin plus potentiator P3; % fluorescence drop versus neutral controls;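 active means mean added fluorescence quench of at least 8% versus neutral control, with both replicates also reaching 8%; inconclusive means only one of the mean or replicate conditions met; inactive means mean below 8% and not both replicates reaching 8%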;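 further: cells transiently co-express mutant CFTR-F508del with the halide-sensitive YFP; corrector assay measuring rescue of mutant channel to the surface after 24 h compound exposure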
Env fusion inh: blocks HIV Env-driven cell-cell fusion; HeLa-JRFL Env/CEM21 cell fusion, luciferase; inhibition, % at 12.3 µM; 1.1% of 360,000 active;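 active means mean replicate inhibition score of at least 50 and every replicate individually at or above 50; inconclusive means only one of the two criteria met; inactive means mean below 50 and not all replicates reaching 50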;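 further: 0% = plate neutral controls and 100% = maraviroc near 300 nM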
Cneo AK release: Cryptococcus neoformans lysis via adenylate kinase release | C. neoformans lysis, adenylate kinase release luminescence, 4 h; normalised: neutral wells 0, clomiphene wells 100 | lysis activity, % at 15 µM | 0.2% of 360,000 active | AID 651654;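 active means mean lysis activity across replicates of at least 80%, whatever share of replicates individually reach that level; inactive means mean lysis activity below 80%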
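Test system: log-phase Cryptococcus neoformans yeast cells; Quantity: yeast cell density of 5 × 10^6 cells/mL; Buffer or medium: YPD; Doses: single compound concentration per well; Timing: 4 h at 37 °C static, read 1 h later; Measured by: AK luminescence; Read-out basis: lysis from increased AK signal; Control set: Clomiphene as positive control.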
miR122 inh: blocks miR-122 activity in Huh7 sensor cells | activation (reporter increase), % at 12.5 µM | Huh7 miR-122 Renilla luciferase sensor, 48 h; neutral wells = 0, positive control = 100 | AID 602342 | 0.3% of 340,000 active;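 active means mean replicate activation score at least 90 and every replicate individually at or above 90; inconclusive means only one of the two criteria met; inactive means neither criterion met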;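 further: higher luciferase means less miR-122 activity so hits act as miR-122 inhibitors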
Ecoli rRNA inh: selective bacterial rRNA inhibition in E. coli | GFP signal change (wild-type ribosome), % (no concentration beside the values) | AID 720706 | E. coli WT GFP vs humanized-ribosome RFP mutants, fluorescence, 24 h; hits give low values; DMSO median 0, no signal -100 | 1.6% of 350,000 active;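 active means significant combined selectivity score with lowered wild-type GFP, culture density cut under 30%, mutant RFP and density less affected; inactive means any of these conditions unmet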
Active calls of the source: *; ? = inconclusive; . = not tested or not shown; ! = not confirmed by another sample; [ ] = dose if it differs, or a comment. In the library only some 3.1% were active in any assay of this set; here they are far more common.

SMILES | INS-1E GSIS act | F508del corr | Env fusion inh | Cneo AK release | miR122 inh | Ecoli rRNA inh
COc1ccc(N2CCN(c3ncnc4c3cnn4-c3ccc(C)cc3C)CC2)cc1 | 2 | 0 | . | -3 | 13 | 6
CN1C(=O)c2cc(NC(=O)c3cccc(F)c3)ccc2OC[C@H]2O[C@@H](CC(=O)N3CCc4ccccc4C3)CC[C@H]21 | -20 | 1 | . | 4 | -26[16.7 µM] | -14
C[C@@H]1CN([C@H](C)CO)C(=O)CCCn2nncc2CO[C@H]1CN(C)C(=O)Nc1ccnc(N2CCOCC2)c1 | 45*! | 1 | 7 | 0 | -5 | 4
COc1ccc(NS(=O)(=O)c2cc(Br)cc3c2N(C(C)=O)CC3)cc1 | 11 | 5 | 28 | -1 | 189* | -4
COc1ccc(S(=O)(=O)N[C@H]2C=C[C@H](CC(=O)N3CCC(Cc4ccccc4)CC3)O[C@@H]2CO)cc1 | -24 | -2 | ? | 89* | . | -15
CC(=O)N(Cc1cc2cc(C)c(C)cc2n2nnnc12)CC1COCCO1 (centres undefined) | 63* | . | . | . | . | .
CC(C)n1cc(NC(=O)c2cc(-c3ccccc3)on2)cn1 | . | . | . | 1 | 114* | .
O=S1(=O)N[C@@H](Cc2ccccc2)COc2cccc(N3CCC[C@H]3CO)c21 | -12 | 1 | 13 | . | . | -27*
O=C(Nc1ccccc1C(=O)N/N=C/c1ccc(O)cc1)c1ccccc1 | -1 | -2 | -21 | . | . | -30*
CCOC(=O)N1CCN(C(=O)COc2ccccc2OC)CC1 | 62* | . | -14 | -2 | . | .
CC(C)NC(=O)N(C)C[C@@H]1Oc2ncc(-c3ccccc3F)cc2C(=O)N([C@H](C)CO)C[C@@H]1C | 8 | -2 | -11[16.7 µM] | 1 | -10[16.7 µM] | 3
Cc1n[nH]c(C)c1S(=O)(=O)N(CC(=O)Nc1ccc2c(c1)OCCO2)c1ccc(C(C)C)cc1 | -16 | 0 | 59* | -2 | -9 | -5
S=C(Nc1ccc2nsnc2c1)NC1CCCCC1 | -10 | 1 | -12 | . | . | -44*
O=S(=O)(c1ccc2c(c1)OCCO2)N1CCC(c2nc3ccccc3[nH]2)CC1 | 0 | . | 2 | . | . | .
NCCCCCc1cn([C@@H](CCC(=O)O)C(=O)NCCCCCCCCCCC(=O)N2CCNCC2)nn1 | 11 | 2 | -8 | 1 | -1 | 27
CCCNC(=O)NS(=O)(=O)c1ccc(Cl)cc1 | . | -3 | 5 | -1 | -4 | 17
Cc1cc(SCC(=O)N(CC(C)C)c2c(N)n(CC(C)C)c(=O)[nH]c2=O)nc2ccccc12 | -8 | -1 | 2 | -1 | -2 | 9
C[C@@H]1C(=O)N[C@@H](c2cccc(Cl)c2)CC=CC[C@H](C)Oc2ccccc2C(=O)N1C (mixture of isomers) | 4 | . | . | . | . | -1
CC(=O)OC1CCC2(C)C(=CCC3C2CCC2(C)C3CC3ON=C(C)C32)C1 (centres undefined) | . | 11* | -20 | 0 | . | 0
COc1ccc(S(=O)(=O)Nc2ccc3c(c2)C(=O)N([C@@H](C)CO)C[C@@H](C)[C@@H](CN(C)Cc2ccc(Oc4ccccc4)cc2)O3)cc1 | -6 | 7 | 11[16.7 µM] | 0 | -13[16.7 µM] | 4
CC1Sc2n(c3ccccc3[n+]2C)N=C1c1ccccc1 (centres undefined) | -16 | . | 60* | . | . | .
C[C@H](CO)N1C[C@H](C)[C@H](CN(C)C(=O)Nc2ccc(C(F)(F)F)cc2)OCCCC[C@H](C)Oc2ccc(NC(=O)Nc3ccc4c(c3)OCO4)cc2C1=O | -27 | 4 | 19[16.7 µM] | 0 | 8[16.7 µM] | -1
COc1ccc(NC(=O)Nc2ccc3c(c2)C(=O)N(C)C[C@H](OC)[C@@H](C)CN[C@@H](C)CO3)cc1 | -7 | 2 | -1[16.7 µM] | 1 | 11[16.7 µM] | 0
COc1ccc(S(=O)(=O)Nc2ccc3c(c2)CC(=O)N([C@H](C)CO)C[C@H](C)[C@H](CN(C)Cc2ccc(C(=O)Nc4ccccc4N)cc2)O3)cc1 | 3 | 2 | -19[16.7 µM] | . | 212*[16.7 µM] | 0
N#C[C@@H]1[C@H](c2ccc(C#CC3CCCC3)cc2)[C@H](CO)N1C(=O)Cc1ccccn1 | 4 | 1 | . | . | . | -46
SMILES | INS-1E GSIS act | F508del corr | Env fusion inh | Cneo AK release | miR122 inh | Ecoli rRNA inh
O=C(Nc1ccc(Cl)c(Cl)c1)N[C@@H]1CC[C@@H](CCn2cc(C3CCCCC3)nn2)O[C@@H]1CO | 16 | 1 | 67*![16.7 µM] | 3 | . | -8
CO[C@@H]1CN(C)C(=O)c2ccc(NC(C)=O)cc2OC[C@@H](C)N(C(=O)Cc2ccccn2)C[C@H]1C | 2 | 0 | 4[16.7 µM] | -3 | . | 1
Cc1[nH]n(-c2ccccc2)c(=O)c1C(c1cccc([N+](=O)[O-])c1)c1c(C)[nH]n(-c2ccccc2)c1=O | -24 | 0 | . | . | . | -46*
COc1cccc(NC(=O)C2(C)CCN2Cc2ccc(OC)c3ccccc23)c1 (centres undefined) | 3 | 1 | 26 | 1 | -3 | .
O=C(C[C@@H]1CC[C@@H]2[C@H](COC[C@@H](O)CN2Cc2ccc3c(c2)OCO3)O1)Nc1ccc(-c2ccccc2)cc1 | 0 | 3 | 34[16.7 µM] | -2 | -1[16.7 µM] | 11
Cc1cc(C2(c3ccc(O)c(C)c3)C(=O)N(C)c3ccc(Br)cc32)ccc1O | 24 | . | -6 | 1 | -4 | -40*
C[C@@H]1CN([C@H](C)CO)C(=O)Cc2cc(NC(=O)Nc3cccc4ccccc34)ccc2O[C@@H]1CN(C)C(=O)NC1CCCCC1 | . | 1 | 11[16.7 µM] | 11 | 121*[16.7 µM] | .
CC(C)CCC(CC(C)O)C(=O)NNC(=S)Nc1ccccc1 (centres undefined) | 5 | 2 | -3 | 2 | 152* | 3
COc1ccc(OC)c(S(=O)(=O)Nc2cc3c4c(c2)CCN4C(=O)CC3)c1 | 16 | -3 | 16 | 2 | 143* | 11
CN(C)C(=O)C[C@H]1C=C[C@H](NS(=O)(=O)c2ccccc2)[C@H](CO)O1 | 21 | -3 | 1[16.7 µM] | 1 | -8[16.7 µM] | 2
Cc1noc(C)c1NC(=O)Nc1ccc2c(c1)C(=O)N([C@H](C)CO)C[C@@H](C)[C@H](CN(C)Cc1ccc(C(=O)Nc3ccccc3N)cc1)O2 | 5 | 0 | . | . | . | 3
COc1cccc2c1-c1c(O)cccc1C2=O | 15 | 1 | -41 | 0 | . | -6
CCCNC(=O)[C@H]1[C@H](CO)[C@H]2Cn3c(ccc(-c4ccccc4OC)c3=O)[C@H]2N1S(C)(=O)=O | 7 | -1 | . | . | . | 0
COc1ccc(OC)c(NC(=O)/C=C/c2ccccc2[N+](=O)[O-])c1 | 6 | . | 15 | 0 | -6 | .
O=P(OC1CCCCC1)(OC1CCCCC1)C(O)c1ccc(Cl)cc1Cl (centres undefined) | . | . | 61* | -4 | 55 | .
Cc1ccc(S(=O)(=O)N2CCN(C(=O)COC(=O)c3ccc(O)cc3)CC2)c(C)c1 | 49* | 1 | 16 | . | -6 | 0
Cc1cccc(N2C(=O)CN(Cc3cccs3)C2=S)c1 | 0 | 1 | 14 | 0 | 6 | -4
